The results in this text go back to ChEMBL document CHEMBL4014335, “Activation of Phenyl 4-(2-Oxo-3-alkylimidazolidin-1-yl)benzenesulfonates Prodrugs by CYP1A1 as New Antimitotics Targeting Breast Cancer Cells” (J Med Chem, 2017).

Active and inactive are the calls of the source. No cut-off for these calls is given here.

The subject of one series is HT-29. Kind of series: Antiproliferative activity against human HT-29 cells after 48 hrs by SRB assay. The class given is functional, cell-based. Conditions: HT-29, 48 h. In a few lines: (§1)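 SRB assay run as in the NCI screen with slight modifications. Seeding: HT-29 5.0 x 10^3, M21 3.5 x 10^3, MCF7 7.5 x 10^3 cells; cells preincubated 24 h. Drug in DMSO added at 0.75 to 1.0 x 10^5 nM for 48 h. TCA fixation, sulforhodamine B staining, absorbance 530-565 nm. At least two experiments in triplicate; runs accepted only when relative SD < 10%.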
On the technique in general: Sulforhodamine B stains cellular protein and so reports cell mass.

In a further series the test system is M21. Kind of series: Antiproliferative activity against human M21 cells after 48 hrs by SRB assay. The class given is functional, cell-based. The settings on record: M21, 48 h. Put shortly: as §1
Series [1] deals with MCF7. Kind of series: Cell cycle arrest in human MCF7 cells assessed as accumulation at S phase at 50 nM after 24 hrs by DAPI-staining based FACS analysis (reference value: 10.6%). It counts as functional. For orientation: Flow cytometry measures light scatter and fluorescence of single cells or particles in a stream.
Series [2] deals with MDA-MB-231. As to the kind of experiment: Cell cycle arrest in human MDA-MB-231 cells assessed as accumulation at G2/M phase at 50 nM after 24 hrs by DAPI-staining based FACS analysis (reference value: 15.5%). It counts as functional.
For series [3], the species on record is Homo sapiens. As to the kind of experiment: Destabilization of microtubule network in human MDA-MB-468 cells at 50 nM after 24 hrs by fluorescence microscopic analysis. The class given is cell-based.
For series [4], the species on record is Homo sapiens. As to the kind of experiment: Destabilization of microtubule network in human MCF7 cells at 50 nM after 24 hrs by fluorescence microscopic analysis. The class given is cell-based.
The species named for series [5] is Homo sapiens. As to the kind of experiment: Destabilization of microtubule network in human MDA-MB-231 cells at 50 nM after 24 hrs by fluorescence microscopic analysis. It counts as cell-based.
Series [6] relates to MDA-MB-468. As to the kind of experiment: Cytotoxicity against human MDA-MB-468 cells after 72 hrs in presence of CYP1A1 inhibitor alpha-naphthoflavone by SRB assay. It counts as functional, cell-based. Put shortly:
(§2)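 MDA-MB-468 cells co-incubated for 72 h with drug plus a subtoxic concentration of a CYP inhibitor. Viability read by SRB assay: TCA fixation, sulforhodamine B staining, absorbance at 530-565 nm.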

In series [7] the test system is MDA-MB-468. Kind of series: Cytotoxicity against human MDA-MB-468 cells after 72 hrs in presence of CYP1A1 inhibitor quercetin by SRB assay. It counts as functional, cell-based. In a few lines: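 MDA-MB-468 cells (5.0 x 10^3/well) seeded and incubated 24 h. Drug freshly dissolved in DMSO, given at 0.75 to 1.0 x 10^5 nM, together with subtoxic CYP inhibitor, for 72 h. Cells fixed with cold 10% TCA and stained with 0.1% sulforhodamine B. Bound dye taken up in 10 mM Tris, absorbance read at 530-565 nm. At least two experiments, triplicate cultures.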

Series [8] deals with MDA-MB-468. Kind of series: Cytotoxicity against human MDA-MB-468 cells after 72 hrs in presence of CYP inhibitor pentachlorophenol by SRB assay. The class given is functional, cell-based. In a few lines:
as §2

Series [9] in a line: Stability in human liver microsomes assessed as compound remaining after 60 mins by HPLC-MS analysis. (In general: Microsomes from liver hold many membrane-bound enzymes, among them those of drug oxidation.)
The test system of series [10] is MCF7. Kind of series: Cell cycle arrest in human MCF7 cells assessed as accumulation at subG1 phase at 8 nM after 24 hrs by DAPI-staining based FACS analysis (reference value: 1.4%). The class given is functional.
Series [11] deals with MDA-MB-468. Kind of series: Cell cycle arrest in human MDA-MB-468 cells assessed as accumulation at S phase at 8 nM after 24 hrs by DAPI-staining based FACS analysis (reference value: 17%). It counts as functional.
Series [12] has as its system MDA-MB-231. As to the kind of experiment: Cell cycle arrest in human MDA-MB-231 cells assessed as accumulation at S phase at 8 nM after 24 hrs by DAPI-staining based FACS analysis (reference value: 9.7%). It counts as functional.

Turning to `CCCCN1CCN(c2ccc(S(=O)(=O)Oc3cc(OC)c(OC)c(OC)c3)cc2)C1=O`, the half-inhibitory concentration (IC50) in the series on HT-29 was 3.6 µM; in the series with M21 it was 3.8 µM. For the same compound, the Activity was 1.8% in the series on MCF7 [1] and 15.6% in the series with MDA-MB-231 [2]. In addition, the result in the series filed under Homo sapiens [3], in the series filed under Homo sapiens [4] and with MDA-MB-468 [8] was Active. The result in the series filed under Homo sapiens [5], in the series with MDA-MB-468 [6] and in the series on MDA-MB-468 [7] was inactive. The fraction remaining at 1 h in [9] stood at 25%.

As for `COc1cc(OS(=O)(=O)c2ccc(N3CCNC3=O)cc2)cc(OC)c1OC`, the Activity in the series with MCF7 [10] is given as 35.6%; in the series with MDA-MB-468 [11], 13.3%; in the series on MDA-MB-231 [12] it was 8.9%.

The IC50 is the midpoint of a concentration-inhibition curve. A high value points to lower potency. What is called share remaining is the share of the starting amount still present when the sample was taken.
